Calls of active or inactive are those of the source. The rule behind the calls is not given here. Residues, ends and D or L forms follow the SMILES beside them. *: point of attachment. Boc = CC(C)(C)OC(=O)*; Bn = c1ccc(C*)cc1
Experiments:
Streptococcus agalactiae [1] = test: Inhibition of Streptococcus agalactiae NSR transfected in Lactococcus lactis NZ9000 cells assessed as bacterial growth inhibition at 150 uM incubated for 5 hrs by optical density based assay in presence of 30 nM nisin
In short: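 L. lactis NZ9000 carrying the SaNSR plasmid, and an empty-plasmid control strain, grown overnight in GM17 with 5 µg/ml erythromycin and 1 ng/ml nisin. Diluted to OD595 0.1 and preincubated 30 min at 30 °C, then exposed to compound plus 30 nM nisin for 5 h at 30 °C. Specific inhibition is the OD ratio between strains as %; ≥3 independent experiments.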

Streptococcus agalactiae [2] = test: Inhibition of Streptococcus agalactiae NSR transfected in Lactococcus lactis NZ9000 cells assessed as potentiation of nisin-induced growth inhibition by measuring reduction in nisin IC50 at 300 uM incubated for 5 hrs by optical density based assay relative to nisin alone
In short: (§1)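 SaNSR-expressing L. lactis NZ9000 preincubated at OD595 0.1 with fixed compound (120 or 300 µM), mixed with serial nisin dilutions, and read by OD595 after 5 h at 30 °C. Nisin IC50 taken from dose-response curves. Expressed as % ratio of the IC50 with compound to the IC50 of the same strain without it; ≥3 independent experiments.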

Streptococcus agalactiae [3] = test: Inhibition of Streptococcus agalactiae NSR transfected in Lactococcus lactis NZ9000 cells assessed as potentiation of nisin-induced growth inhibition by measuring reduction in nisin IC50 at 120 uM incubated for 5 hrs by optical density based assay relative to nisin alone; in short: as §1
[4] = test system: Streptococcus agalactiae COH1; test: Binding affinity to N-terminal 8xHis-tagged Streptococcus agalactiae COH1 NSR30 (30 amino acids deletion at N-terminal transmembrane region) expressed in Escherichia coli BL21 (DE3) cells at 18 mM by STD NMR method; conditions: 1.8 mM, in the assay text read “1.8 mM” for “18 mM”
In short: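 His-tagged SaNSR30 induced with 1 mM IPTG at OD600 0.8–1.0 and expressed overnight at 18 °C. Purified by metal-affinity chromatography with 150 mM histidine elution, then size exclusion in 25 mM MES pH 6, 150 mM NaCl.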

Lactococcus lactis = test: Growth inhibition of Lactococcus lactis NZ9000 transfected with Streptococcus agalactiae NSR at 300 uM incubated for 5 hrs in absence of nisin by optical density based assay; format: organism-based; conditions: in vivo

SMILES | inhibition (Streptococcus agalactiae [1]) [%] | further results
CC(CO)NC(=O)Nc1ccc(C(F)(F)F)cc1 (centres undefined) |  | inhibition (Streptococcus agalactiae [2]): < 1%
CCn1c(=O)n(CCC(=O)Nc2nc(-c3ccc4c(c3)CCO4)cs2)c2ccccc21 | < 1 | 
O=C(CCn1c(=O)oc2cc(Cl)ccc21)Nc1ccc(N2CCOCC2)nc1 | 19 | 
CC(C(=O)NC(CO)(CO)CO)c1ccc2c(c1)[nH]c1ccc(Cl)cc12 (centres undefined) | 8.21 | 
COc1ccc2[nH]cc(CCNC(=O)CC3C(=O)Nc4c3c(=O)n(C)c(=O)n4C)c2c1 (centres undefined) | 11.3 | 
CCCCc1ccc(NC(=O)CN2C(=O)NC(C)(Cc3ccc(OC)c(OC)c3)C2=O)cc1 (centres undefined) | 14.1 | 
Cc1cc(C)c(S(=O)(=O)N2CCCC2CNC(=O)C(=O)Nc2ccccc2C#N)c(C)c1 (centres undefined) | < 1 | 
O=C(Nc1ccc(C(F)(F)F)cc1)NC1(CO)CCOCC1 |  | inhibition (Streptococcus agalactiae [3]): < 1%; inhibition (Streptococcus agalactiae [2]): < 1%
COc1ccc(C2(CNC(=O)C(=O)Nc3ccc(Br)cc3)CCOCC2)cc1 | < 1 | 
CCC(CC)(CO)NC(=O)Nc1cccc(Oc2ccccc2)c1 |  | inhibition (Streptococcus agalactiae [2]): < 1%
CC(C)(CO)NC(=O)NCC12CC3CC(CC(C3)C1)C2 |  | inhibition (Streptococcus agalactiae [3]): 4%; inhibition (Streptococcus agalactiae [2]): 8.5%
CC1CCc2nc(NC(=O)c3ccccc3NC(=O)CSc3nccn3C)sc2C1 (centres undefined) | 1.38 | 
Cc1ccc(-n2nc(C)c(NC(=O)Cn3cnc4c3c(=O)n(C)c(=O)n4C)c2C)cc1 | 14.2 | 
O=C(Nc1ccccc1C(F)(F)F)NC(CO)(CO)C(F)(F)F |  | inhibition (Streptococcus agalactiae [3]): < 1%; inhibition (Streptococcus agalactiae [2]): < 1%
N#Cc1ccc(NC(=O)NC(CO)c2ccccc2)cc1 (centres undefined) |  | inhibition (Streptococcus agalactiae [3]): 8.1%; inhibition (Streptococcus agalactiae [2]): 13.5%
CC(CO)(CO)NC(=O)NC1CCCCC1 |  | inhibition (Streptococcus agalactiae [2]): < 1%
CC(CO)NC(=O)Nc1ccc(Cl)cc1 (centres undefined) |  | inhibition (Streptococcus agalactiae [2]): < 1%
COc1ccccc1-n1cc(C(=O)N2Cc3nc[nH]c3CC2C(=O)O)cn1 (centres undefined) | 10.8 | 
N#Cc1ccc(NC(=O)NCCNC(=O)Nc2ccc(C#N)cc2)cc1 |  | inhibition (Streptococcus agalactiae [2]): < 1%
Cc1ccc2c(c1)-c1c(cnn1CC(=O)NC(C)c1ccc3c(c1)OCCO3)CO2 (centres undefined) | < 1 | 
CC(CO)(CO)NC(=O)Nc1ccc(Cl)c(Br)c1 | 57.9 | inhibition (Streptococcus agalactiae [3]): 50.5%; Activity [4]: Active; growth inhibition (GI) (Lactococcus lactis): Toxic
CC(C)NC(=O)Nc1ccc(Cl)cc1 |  | inhibition (Streptococcus agalactiae [2]): < 1%
COc1ccc(-c2cc(N3CCCN(C(=O)C4(c5ccc(OC)cc5)CC4)CC3)[nH]n2)cc1 | 20.7 | inhibition (Streptococcus agalactiae [2]): 20.5%
Cc1cc(C)c2c(=O)n(CC(=O)Nc3ccc(C(C)C)cc3)c(=O)n(Cc3ccco3)c2n1 | < 1 | 

Now from value to molecule, other results behind:

inhibition (Streptococcus agalactiae [1]) [%] | SMILES | further results
7.92 | CNC(=O)CNC(=O)c1cccc(S(=O)(=O)NC(C)c2ccccc2)c1 (centres undefined) | 
< 1 | O=C(CNC(=O)c1ccc2c(c1)OCO2)NCCc1c[nH]c2ccccc12 | 
3.21 | CCCCn1nc(C(=O)N[C@@H](Cc2c[nH]c3ccccc23)C(=O)O)c2ccccc2c1=O | 
4.86 | COc1ccc(C2(CNC(=O)c3cn(C(C)C)c(=O)c4ccccc34)CCOCC2)cc1 | 
17.5 | CC(O)C(NC(=O)C(Cc1ccc(OCc2ccccc2)cc1)NC(=O)CNC(=O)OC(C)(C)C)C(N)=O (stereo not drawn) (Boc-Gly-Tyr(Bn)-Thr-NH2; configuration not given here) | 
19.6 | CCCC(=O)Nc1ccc(CNC(=O)NCC(CO)Cc2ccc(C)cc2)cc1 (centres undefined) | 
13.4 | CC(O)(CNC(=O)NCC[S+]([O-])c1ccccc1)c1ccco1 (centres undefined) | 
< 1 | Cc1cc(C)nc(NC(Cc2ccccc2)C(=O)NCc2nc3ccccc3[nH]2)n1 (centres undefined) | 
15.3 | Cc1[nH]c(SCC(=O)Nc2[nH]c(Cc3ccccc3)c(C)c2C#N)nc1Cc1ccccc1 | 
6.03 | CCc1ccc(NC(=O)C(=O)NCC(c2ccc3c(c2)OCO3)N2CCN(C)CC2)cc1 (centres undefined) | 
< 1 | OC(CNc1ccccc1Cl)COc1ccc(OCC(O)CNc2ccccc2Cl)cc1 (centres undefined) | 
9.95 | O=C(CC[C@H]1NC(=O)c2ccccc2NC1=O)NCc1nc2ccccc2[nH]1 | 
< 1 | CCc1cc(=O)[nH]c(-n2nc(C)cc2NC(=O)C(=O)NCCc2ccccc2)n1 | 
< 1 | O=C(Cn1cnc2c(oc3ccccc32)c1=O)NCc1ccccc1Cn1ccnc1 | 
< 1 | O=C(CC1NC(=O)c2ccccc2NC1=O)NCc1nc(-c2ccccc2Cl)no1 (centres undefined) | 
< 1 | CCN(CC)Cc1ccc(CNC(=O)NCc2ccc(Cn3ccnc3)cc2)cc1 | 
< 1 | Cc1cc(C)c2c(C)nn(-c3ccc(NC(=O)CCc4nc5ccccc5c(=O)[nH]4)cc3)c2n1 | inhibition (Streptococcus agalactiae [2]): 1.9%
16.9 | O=C(NCc1ccccc1)C(=Cc1ccc(O)c(O)c1)C(=O)NCc1ccccc1 | inhibition (Streptococcus agalactiae [2]): 32.2%
7.58 | CC(=O)Nc1ccc(NC(=O)CSc2nc3ccccc3c(=O)n2-c2ccccc2)cc1 | 
13.6 | O=C(NCC(O)c1ccc(O)cc1)C(=O)Nc1ccccc1O (centres undefined) | 

— ChEMBL document CHEMBL4396968, “Small-molecule inhibitors of nisin resistance protein NSR from the human pathogen Streptococcus agalactiae” (Bioorg Med Chem, 2019)
